# Rows were chosen to be rich in hits. Some 4.1% of all compounds tested hit in one or more screens of this group.
# FLuc act counter: firefly luciferase counter-screen for stimulation assays | P08659 | ATPlite luciferase biochemical, luminescence, 10 min; 0 = ATP-free wells, 1 = DMSO control | activation factor at 10 µM | 200,000 tested, under 10 active | AID 1027;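 active means luciferase activation factor, scaled between plate controls, of at least 2 with compound at 10 µM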
# Target sequence (P08659 whole entry, looked up): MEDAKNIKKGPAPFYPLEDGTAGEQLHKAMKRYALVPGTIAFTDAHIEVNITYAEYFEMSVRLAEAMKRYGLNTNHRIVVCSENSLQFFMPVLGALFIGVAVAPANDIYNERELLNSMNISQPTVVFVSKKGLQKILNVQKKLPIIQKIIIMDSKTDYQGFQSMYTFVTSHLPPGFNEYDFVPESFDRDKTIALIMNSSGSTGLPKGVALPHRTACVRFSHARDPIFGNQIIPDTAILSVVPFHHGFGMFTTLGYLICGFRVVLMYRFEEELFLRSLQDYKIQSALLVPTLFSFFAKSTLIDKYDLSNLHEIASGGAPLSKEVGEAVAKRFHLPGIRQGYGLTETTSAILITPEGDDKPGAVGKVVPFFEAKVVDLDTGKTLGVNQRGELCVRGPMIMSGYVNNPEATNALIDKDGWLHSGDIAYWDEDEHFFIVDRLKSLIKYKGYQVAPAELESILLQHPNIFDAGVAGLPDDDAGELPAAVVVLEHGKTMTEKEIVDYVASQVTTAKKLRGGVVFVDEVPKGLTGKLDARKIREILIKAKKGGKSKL
#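 assay system = Luciferase/luciferin detection reagent, cell-free biochemical luciferase assay | also added = ATP substrate | times = 10 min post-reagent at room temperature | measured by = luminescence from luciferase reaction | measure = luciferase activation, seen as luminescence increase over controls | benchmarks = low control with PBS replacing ATP, high control enzyme plus ATP without compound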
# APP 5'UTR act: activates APP 5'UTR luciferase reporter. SH-SY5Y APP 5'UTR luciferase reporter, luminescence; zero percent = DMSO vehicle wells. activation, % at 2 µM. 190,000 compounds, 1% hits;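 active means activation above a set limit, based on mean plus 3 SD of controls, cut at about 140% in these data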
# FLuc inhib CS: inhibits firefly luciferase, flagging false hits in luciferase inhibition screens | P08659 | ATPLite firefly luciferase biochemical luminescence, 10 min | inhibition, % at 10 µM | 200,000 compounds, 1.5% hits | AID 1006;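 active means inhibition above about 50% when tested at 10 µM, limit read from the data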
# STAT1 activator: increases IFN-gamma driven STAT1 reporter signal; NIH 3T3 STAT1-luciferase reporter, luminescence; 100% = IFN-gamma alone, no compound; activation (% of control), % at 5.5 µM; 200,000 compounds, 2.6% hits; AID 932;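 active means activation above the screen-wide mean activation plus 3 SD, cut at about 130% in these data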;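 further: raw ratio to IFN-gamma control signal so 100% means no change and 0% no light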
# NF-kB expr up: NF-kB expression increase, human neuronal cells. NF-kB reporter expression; stronger effect = higher value. fold change at 12.5 µM. 190,000 compounds, 1.6% hits; in the data active means fold change above about 3.3
# STAT1 activ conf: confirmation of STAT1 signaling activators. shares compounds with STAT1 activator. NIH 3T3 STAT1-luciferase reporter, IFN-gamma potentiation, luminescence; 100% = IFN-gamma EC80 alone, no compound. activation (% of control), % at 5.7 µM. 1,200 compounds, 97% hits;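 active means activation above a set limit carried over from the earlier primary STAT1 screen, cut at about 140% in these data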;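 further: simple ratio to median IFN-gamma plus DMSO wells so 0% means no light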
# NFkB act: counter-screen for STAT1 activators: NF-kappaB activation | shares compounds with STAT1 activator | HEK293T NF-kB luciferase reporter, TNF-alpha stimulated, luminescence; 100% = TNF-alpha with vehicle only | activation (% of control), % at 5.7 µM | 1,200 compounds, 43% hits | AID 1306;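 active means activation above the mean of solvent-only control wells plus 3 SD, set per campaign, cut at about 130% in these data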;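 further: TNF-alpha given at a submaximal dose yielding about 80% of full reporter signal; values are well signal over median control so 100% means no change and 0% no light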
# STAT3 act STAT1c: human STAT3 activation in STAT1 activator counter-screen | activation (% of control), % at 5.7 µM | U3A cells STAT3-luciferase reporter, IL-6, luminescence; cells lack STAT1; 100 = IL-6 alone, no compound effect | 1,200 compounds, 46% hits | shares compounds with STAT1 activator;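 active means activation above the solvent-only control well mean plus 3 SD, set per plate batch, cut at about 110% in these data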;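 further: 0% = no luminescence and 100% = median IL-6 plus DMSO wells; higher means more STAT3 reporter activation so hits are non-selective activators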
# Starred values were filed as active, the others as inactive; . = not tested or not shown.
SMILES,FLuc act counter,APP 5'UTR act,FLuc inhib CS,STAT1 activator,NF-kB expr up,STAT1 activ conf,NFkB act,STAT3 act STAT1c
COC(=O)c1ccc(Oc2nc(C)cc(Oc3ccccc3)n2)cc1,1.1,-2,-6,98,1,.,.,.
O=C(/C=C/Nc1ccc(Oc2ccccc2Cl)cc1)c1ccco1,0.7,93,29,155*,6.2*,178*,144*,135*
O=C(Nc1nc2ccccc2s1)c1ccc(OCC2CCCO2)cc1 (stereo not drawn),0.3,122,74*,177*,1.6,248*,103,97
Clc1ccc2nc(N3CCCCC3)sc2c1,0.7,173*,26,166*,4.9*,207*,138*,104
CSc1nc2ccc(NC(=O)c3ccc(Cl)s3)cc2s1,0.9,138*,6,186*,1.5,181*,140*,104
C/C(=N\NC(=O)C1(C)CC1(Br)Br)c1ccc(NC(=O)C2CCC2)cc1 (stereo not drawn),1,-10,-4,97,1,.,.,.
CC(=O)c1ccc(NC(=O)c2ccc(C)c(Br)c2)cc1,0.9,203*,12,156*,4*,198*,140*,101
COc1ccc(/C=C2\SC(=S)N(NC(=O)c3csc4c3CCCC4)C2=O)cc1,1,8,-2,100,1,.,.,.
CCCOc1ccc(/C(O)=C2/C(=O)C(=O)N(c3cc(C)on3)C2c2ccc(C(=O)OC)cc2)cc1 (stereo not drawn),1,5,-2,100,1.2,.,.,.
O=C(Nc1ccc2ccccc2c1)c1onc2c1CCCC2,0.7,206*,28,154*,8.1*,270*,121,98
O=C(Nc1cccc(-c2cnc3ccccc3n2)c1)c1ccco1,0.9,.,6,126,0.64,.,.,.
CCN(CC)c1ccc(/C=N/NC(=O)c2ccco2)cc1,0.2,-49,79*,165*,6.3*,217*,119,98
N/C(=N\OC(=O)COc1ccccc1Cl)c1ccccn1,0.7,201*,34,178*,7.3*,207*,139*,116*
Cc1cc(N2CCN(C)CC2)ccc1NC(=O)c1c2c(nc3ccccc13)CCN(Cc1ccccc1)C2,1,-13,-3,166*,1.3,118,110,115*
Cc1ccc(S(=O)(=O)N2CCOCC2)cc1C(=O)N1c2ccccc2Sc2ccccc21,1,-18,-3,103,0.85,.,.,.
CCN1CCCC1CN(Cc1cc2ccc(C)c(C)c2[nH]c1=O)C(=O)Nc1ccccc1OC (stereo not drawn),1,-7,2,96,1.3,.,.,.
O=c1oc2ccccc2cc1-c1nnc(NCc2ccco2)s1,0.9,147*,14,154*,5.4*,188*,139*,112*
COCCn1c(C)cc(C(=O)CSc2n[nH]c(N)n2)c1C,0.9,10,5,102,1.6,.,.,.
Cc1c(=O)n(OCc2cccc(F)c2)c2ccccc2[n+]1[O-],1,-2,-5,97,3,.,.,.
O=C(NNC(=O)c1ccccc1O)c1ccco1,0.6,40,44,103,1.5,.,.,.
COc1ccc(-c2cn3cccc(C)c3n2)cc1Br,0.4,137*,57*,172*,4.8*,191*,130,102
Cc1ccc(COc2ccc(/C=N/O)cc2)cc1,0.7,89,33,176*,6.3*,203*,136*,129*
Cc1cc2nc(-c3ccc(NC(=O)C(C)C)cc3)oc2cc1C,0.9,140*,12,180*,3.4*,237*,146*,118*
COc1ccc(NC(=O)N2CCC(c3nc4ccccc4[nH]3)CC2)cc1,1,21,0,94,0.8,.,.,.
O=C(O)/C=C/c1cn(Cc2ccccc2)nc1-c1ccc(Cl)cc1,1,11,-2,100,0.99,.,.,.
SMILES,FLuc act counter,APP 5'UTR act,FLuc inhib CS,STAT1 activator,NF-kB expr up,STAT1 activ conf,NFkB act,STAT3 act STAT1c
CCN=C1S/C(=C\c2ccc(OC)c(OCC)c2)C(=O)N1CC,1,7,-2,100,1.2,.,.,.
COc1ccc(-c2ccc(-c3noc(-c4ccco4)n3)c(OC)n2)cc1,1,14,-4,110,1.2,.,.,.
CCC(=O)Nc1cccc(NC(=S)NC(=O)c2ccccc2)c1,0.8,45,15,151*,2.5,162*,128,114*
Cc1ccc(S(=O)(=O)N(Cc2cc3cccc(C)c3[nH]c2=O)c2ccccc2)cc1,1,14,-4,91,0.9,.,.,.
COCCCN=Cc1c(C)[nH]n(-c2ccc(Br)c(C)c2)c1=O,0.8,147*,21,165*,2.7,250*,122,80
COc1cc2c(cc1NC(=O)c1cc(-c3ccccn3)nc3ccccc13)oc1ccccc12,1.1,0,-5,100,0.36,.,.,.
Cc1cccc(-c2noc(CN(C(=O)c3ccc4c(c3)OCO4)C(C)C)n2)c1,1,-2,0,101,1,.,.,.
O=C(N/N=C/c1ccc[nH]1)c1ccc(O)cc1,0.8,36,18,89,1.3,.,.,.
CC(=O)c1cccc(Nc2ccc(-c3ccccc3F)nn2)c1,0.7,134,29,152*,2.1,179*,130,103
Cn1ccsc1=NC(=O)c1ccc(Cl)cc1,0.8,113,20,156*,2.7,166*,130,118*
Cc1cc(C)nc(N/N=C/c2sccc2C)n1,0.9,21,11,115,1.3,.,.,.
c1ccc(-c2cn3nc(-c4ccccc4)c(-c4ccccc4)nc3n2)cc1,1.1,10,-7,104,1.2,.,.,.
COCC(C)Nc1ncnc2c1cnn2-c1ccc(Cl)cc1 (stereo not drawn),0.7,180*,33,163*,4.9*,235*,141*,106
COC(=O)c1ccc(CNC(=O)COC(=O)C2CC3C=CC2C3)cc1 (stereo not drawn),1.1,-9,-5,104,1.1,.,.,.
Cc1nc2c(-c3ccccc3)c(C)nn2c(N)c1-c1ccccc1,0.3,199*,68*,159*,2.2,206*,141*,110
O=S(=O)(NCc1ccccc1F)NCc1ccccc1F,1,3,-4,103,0.97,.,.,.
O=C(CCC(=O)N(CC(=O)NC1CCCCC1)Cc1cccs1)Nc1ccccn1,1.1,3,-6,101,0.97,.,.,.
CCOC(=O)c1sc(NC(=O)Nc2ccccc2)cc1C,0.2,173*,84*,189*,9.5*,222*,123,107
N#C/C(=N\Nc1ccc(F)cc1)C(=N)N1CCCCC1,0.5,138*,55*,155*,8.2*,216*,127,115*

# Screening results (PubChem BioAssay)
